From PubChem
BB579 growth dn – reduces growth of yeast BB579 in restrictive medium; S. cerevisiae BB579 growth, OD615, 48 h; inhibition, % at 10 µM; 140,000 compounds, 0.51% hits;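 active = inhibition above a set limit, 3 SD over the mean compound inhibition, cut at about 44% in these data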
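Test system: S. cerevisiae DeaD strain BB579 yeast; Medium: restrictive CSMM-D medium; Compound: one dose, 10 µM compound with 0.25% DMSO; Incubation: 4 h cell preincubation, 48 h compound exposure, 30 °C humidified; Signal: OD at 615 nm; Benchmarks: amphotericin B at 10 µg/mL as positive control.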
WT yeast gro inh – growth inhibition of WT yeast, mitochondrial fusion screen; mitochondrial fusion phenotypic screen, WT strain; inhibition, % at 10 µM; 190,000 compounds, 2.1% hits; AID 1362; in the data active = inhibition above about 58%; tested in S. cerevisiae
RAM network inh – inhibitors of the yeast RAM network; inhibition, % at 50 µM; 190,000 compounds, 1.8% hits; S. cerevisiae dse1pr::URA3 reporter, 5-FOA growth OD615, 2 d; analog-sensitive cbk1-as2 kinase mutant strain;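 active = inhibition above a set limit, 3 SD over mean compound inhibition, cut at about 8.4% in these data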;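 note: 0% = DMSO-only wells with no growth and 100% = 10 µM 1-NA-PP1 full growth; inhibition rescues growth on 5-FOA so higher OD means more RAM inhibition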
Yeast life ext – extends the lifespan of yeast. S. cerevisiae growth with nicotinamide, OD615; deaD strain in restrictive glucose medium. inhibition of the nicotinamide effect, % at 10 µM. 130,000 compounds, 0.68% hits;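 active = inhibition above a set limit, placed 3 SD over the median of all compounds, cut at about 26% in these data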;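 note: 0% = nicotinamide-treated wells and 100% = cells grown without nicotinamide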
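assay system = DeaD-strain S. cerevisiae | buffer or medium = restrictive glucose medium | reagent = 1.5 mM nicotinamide | compound = 10 µM single point, 0.25% DMSO | incubation = 48 h compound exposure at 30 °C, humidified | signal = OD615 measurement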
Cl transport mod – modulators of human KCC2 chloride dependent transport; Q9H2X9; KCC2 cells, thallium flux FluoZin-2 fluorescence; B-score of Tl+ flux slope (higher = more flux/activation; lower = inhibition) at 10 µM; 190,000 compounds, 2.2% hits; AID 1456;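 active = thallium flux slope and its plate-corrected score both differing from the plate sample mean at a set confidence after two filtering rounds, in either direction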;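 note: slope of fluorescence scaled to starting intensity during 10 to 20 s after thallium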
RAM 5-FOA – restores 5-FOA growth of efflux-deficient yeast; 1,200 tested, under 10 active; max inhibition, %; S. cerevisiae efflux-deficient reporter strain, 5-FOA growth OD615, 2 days; shares compounds with RAM network inh; call rule not given here;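 note: plate controls were vehicle for no effect and reference inhibitor for full effect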
* = called active by the depositor; nt = no result shown. An excerpt weighted towards active compounds, which were near 5.5% of everything screened.

SMILES	BB579 growth dn	WT yeast gro inh	RAM network inh	Yeast life ext	Cl transport mod	RAM 5-FOA
O=C(Nc1ccc(S(=O)(=O)Nc2ncccn2)cc1)c1ccccc1NS(=O)(=O)c1ccc(F)cc1	nt	-14.9	1.9	nt	-1.11	nt
O=C(NCCn1cc(SCc2ccccc2)c2ccccc21)c1ccccc1F	-27.8	37.9	15.3*	5.9	-1.04	2.5
Cc1onc(-c2ccccc2Cl)c1C(=O)NC(=S)NCCc1ccccc1	-19.8	53.9	6.0	7.4	1.6	nt
CCOC(=O)c1sc(NC(=O)/C=C/c2cnn(CC)c2C)c(C(=O)OCC)c1C	-17.6	63.2*	11.8*	-0.1	-0.29	2.8
S=c1sc(SCCOc2ccccc2)nn1-c1ccccc1	-43.6	8.1	4.5	-1.5	-0.0433	nt
CC(C)c1ccc2[nH]c3nc(SCC(=O)N4CCOCC4)nnc3c2c1	nt	5.7	-0.7	nt	0.722	nt
COc1ccc(C(=O)N(C)Cc2ccccc2)cc1Br	-3.2	-25.8	1.0	-5.9	-1.04	nt
Cc1ccc(SCCNC(=O)c2ccc(C)c(S(=O)(=O)Nc3cccc(C)c3)c2)cc1	-7.1	30.9	15.9*	0.0	-1.72	6.2
O=C(NCc1ccc2c(c1)OCO2)c1cc(-c2ccccn2)nc2ccccc12	nt	7.4	13.7*	nt	-0.575	3.3
COC(=O)c1cnc(N2CCCN(S(=O)(=O)c3ccc(C(F)(F)F)cc3)CC2)nc1C(F)(F)F	nt	nt	nt	nt	0.496	nt
COc1ccc(C2CC(=O)c3cnc(NC(=O)c4cc(OC)cc(OC)c4)nc3C2)cc1 (configuration not stated)	-42.0	19.6	4.1	-21.4	1.2	nt
CCN1CCN(S(=O)(=O)c2ccc(Oc3ccccc3OC)cc2)CC1	nt	-5.2	0.7	nt	1.03	nt
O=C(O)CC/C(=N/NC(=O)c1cccs1)c1ccccc1	-1.1	18.8	0.8	-1.0	-0.874	nt
COc1ccccc1NC(=S)N(CCCN1CCOCC1)Cc1cn(C)c2ccccc12	-49.9	10.6	1.9	-0.7	-1.45	nt
Cn1c(C(=O)NCCCN2CCOCC2)cc2c(=O)n(C)c3ccccc3c21	-98.9	3.5	0.4	-4.2	-0.747	nt
CC(C)S(=O)(=O)C1=NSC2=NC(=O)/C(=C\c3ccc(-c4ccccc4)o3)C(=N)N21	0.5	17.1	14.1*	3.7	-3.41	4.2
CCOc1cccc(-c2csc(C3COc4ccccc4O3)n2)c1 (configuration not stated)	-32.1	3.2	15.0*	4.9	0.775	3.2
Cc1cc(NC(=O)CSc2nc3ccsc3c(=O)n2Cc2ccccn2)n[nH]1	-39.8	7.1	19.8*	-17.0	nt	1.1
CS(=O)(=O)N(Cc1ccc(C(=O)NCCSCc2ccco2)cc1)c1ccccc1	-67.3	9.9	11.7*	21.6	nt	2.4
Cc1cccc(C)c1OC1(c2ccccc2)OC(=O)c2ccccc21 (configuration not stated)	-59.8	5.1	11.9*	-13.3	-0.575	6.0
CCCCC1S/C(=N/N=C/c2ccc(OC)cc2)N(Cc2ccc(OC)cc2)C1=O (configuration not stated)	-11.3	5.0	13.6*	4.6	0.726	6.4
CCc1nnc(NC(=O)C(=O)NCCOC(=O)c2ccccc2)s1	-81.8	4.6	1.9	-9.4	0.993	nt
COc1ccc(NS(=O)(=O)c2ccc3oc(SCc4ccc(F)cc4)nc3c2)cc1	-25.9	57.5	13.3*	11.0	-0.685	2.5
CCOC(=O)c1c(-c2ccc(OC)cc2)csc1NC(=O)CSc1ccccc1	-25.7	-45.1	14.9*	-2.4	0.216	3.1
COc1cccc(NC(=O)C2CC(=O)N(C)C(=Nc3cccc(F)c3)S2)c1 (configuration not stated)	-6.4	-4.0	19.5*	-16.9	nt	1.1
CCCCC(=O)Nc1cccc(-c2csc(-c3ccccc3)n2)c1	-50.2	31.8	18.5*	0.7	0.00303	3.7
CCCCCOc1ccc(NC(=O)c2cc(SC)ccc2Cl)cc1	-29.7	-5.6	13.1*	9.7	0.0667	2.3
O=C(c1cncs1)N1CCCC(CNS(=O)(=O)c2cccs2)C1 (configuration not stated)	nt	-17.2	0.4	nt	-0.268	nt
CCC(=O)NC(=S)Nc1ccc(NC(=O)c2cc3ccccc3o2)c(OC)c1	nt	-2.0	4.2	nt	-0.00613	nt
CCOC(=O)c1sc(NC(=O)CCCn2nc([N+](=O)[O-])cc2C)c(C(=O)OCC)c1C	-1.5	-30.1	12.8*	1.7	nt	1.5
